An excerpt weighted towards active compounds, which were near 4% of everything screened.
OX1R antag-1: antagonists of human orexin 1 receptor (OX1R) | O43613 | OX1R-expressing cells, FRET antagonist read-out | inhibition, % at 6.6 µM | 330,000 compounds, 1.8% hits | AID 485270; in the data active = inhibition mostly above about 38%, no sharp cut-off; inactive = mostly below about 40%;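 also: 0% = agonist challenge alone and 100% = reference antagonist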
NTR1 ag: NTR1 (human) agonism. P30989. NTR1-U2OS beta-arrestin-GFP spot imaging, agonist mode. activation, % at 20 µM. 330,000 compounds, 0.17% hits. AID 493036;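 active = activation at or above 40% of the spot to cytoplasm intensity ratio, with at least 20 cells analyzed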;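 also: 0% = DMSO without peptide and 100% = 100 nM NTR1 peptide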
Target sequence (P30989 whole entry, looked up): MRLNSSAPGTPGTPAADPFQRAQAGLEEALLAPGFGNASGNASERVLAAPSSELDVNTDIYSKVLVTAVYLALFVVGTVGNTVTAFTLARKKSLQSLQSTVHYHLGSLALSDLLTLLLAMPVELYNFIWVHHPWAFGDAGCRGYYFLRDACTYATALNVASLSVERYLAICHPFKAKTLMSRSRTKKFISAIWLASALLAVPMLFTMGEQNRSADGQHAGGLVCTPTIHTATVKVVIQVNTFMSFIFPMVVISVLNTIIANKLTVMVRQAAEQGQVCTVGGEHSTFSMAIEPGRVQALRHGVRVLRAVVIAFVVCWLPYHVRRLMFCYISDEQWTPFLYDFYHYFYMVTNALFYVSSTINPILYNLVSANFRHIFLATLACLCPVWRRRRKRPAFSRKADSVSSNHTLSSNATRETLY
TAAR1 agonist: human TAAR1 agonism | Q96RJ0 | CHO RD-HGA16 TAAR1, Fluo-8 calcium fluorescence; vehicle wells 0%, saturating PEA agonist 100% | activation, % at 3 µM | 360,000 compounds, 0.99% hits;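 active = activation above the mean activation of all test compounds in the run plus 3 SD, cut at about 38% in these data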
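Repeats: no replicates (n 1) | Material: CHO-derived RD-HGA16 cells with stable Gα16 and human TAAR1 | Technique: Kinetic Fluo-8 calcium fluorescence | Schedule: 17-24 h seeding, 75 min 37 °C dye, 30 min RT | Evaluation: % activation from peak over basal fluorescence ratio, DMSO-to-PEA scaled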
CHO parental Ca: counter-screen for OX1R antagonists: effect in parental CHO cells. 330,000 compounds, 0.63% hits. inhibition, % at 5.6 µM. parental CHO-K1, ATP-induced calcium, Fluo-8 fluorescence;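 active = inhibition above that plate's mean sample inhibition plus 3 SD, cut at about 26% in these data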;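 also: 0% = ATP-challenged DMSO wells and 100% = DMSO wells without ATP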
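Assay system: parental CHO cells; Read-out basis: percent inhibition of ATP-evoked calcium rise, normalized to controls; Benchmarks: ATP and no-ATP DMSO wells; Compound dosing: single nominal dose of 5.6 µM per compound; Signal: Fluo-8 calcium dye fluorescence; Also added: ATP as calcium-mobilizing challenge; Repeats: singlicate.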
TAAR1 antag: antagonists of human TAAR1; Q96RJ0; CHO RD-HGA16 TAAR1, Fluo-8 calcium fluorescence, antagonist; inhibition, % at 3 µM; 360,000 compounds, 1.5% hits; AID 624466;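 active = inhibition above a per-plate cutoff, the mean inhibition of test compounds on that plate plus 3 SD, cut at about 49% in these data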;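 also: 0% = DMSO plus EC80 beta-PEA response and 100% = DMSO alone without agonist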
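Assay system: RD-HGA16 CHO cells with stable hTAAR1 and Gα16 / Reagent: EC80 β-phenethylamine stimulus / Doses: 3 µM, single point / Timing: dye loading 75 min at 37 °C, then 30 min room temperature / Measured by: Fluo-8 intracellular calcium dye fluorescence, real-time kinetic reads / Controls: vehicle wells and EC80 agonist wells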
OX1R antag-2: antagonists of human orexin 1 receptor | inhibition, % at 5 µM | 330,000 compounds, 0.43% hits | CHO/OX1R cells, Fluo-8 calcium fluorescence, orexin A;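 active = inhibition above its plate's threshold, mean inhibition of all tested compounds on the plate plus 3 SD, cut at about 37% in these data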;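 also: 0% = orexin A challenge wells and 100% = SB-334867-A antagonist wells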
OX1R HTRF confirm: OX1R (human) antagonism, HTRF confirmed. shares compounds with OX1R antag-1. OX1R-expressing cells, HTRF antagonist assay. inhibition, % at 6.6 µM. 1,800 compounds, 49% hits. AID 492964; in the data active = inhibition above about 55%;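 also: CHO cells expressing OX1R stimulated with orexin A at about EC80; 0% = agonist challenge alone and 100% = reference antagonist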
CHO-K1 HTRF: counter-screen: parental CHO-K1 HTRF response; shares compounds with OX1R antag-1; parental CHO-K1 cells, HTRF counterscreen; inhibition, % at 6.6 µM; 1,800 compounds, 48% hits; in the data active = inhibition above about 17%;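 also: 0% = agonist challenge with vehicle and 100% = vehicle alone without agonist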
An asterisk follows results filed as active; / = no result shown; + = active, no number; ! = a repeat was not active.

SMILES	OX1R antag-1	NTR1 ag	TAAR1 agonist	CHO parental Ca	TAAR1 antag	OX1R antag-2	OX1R HTRF confirm	CHO-K1 HTRF
O=S(=O)(c1ccc(Cl)cc1)N1CCC(O)(CN2CCN(Cc3ccccc3)CC2)CC1	18	-1	8	-11	7	-17	/	/
CCC(=O)N1CCC2(CC1)Oc1ccc(F)cc1C(=O)C21CC(c2cccnc2)=NO1 (stereo not drawn)	78*	0	10	-17	7	-26	6	-27
Cc1ccc2c(ccc[n+]2CC(=O)c2ccccc2)c1	84*	-1	4	-8	-6	-15	39	40*
Cc1ccc(Nc2nc3nonc3[nH]c2=O)cc1C	78*	0	4	16	21	17	33	7
COc1ccc(C2CC(=O)C(c3ccc(C(C)=O)cc3)=CN2Cc2ccccc2)cc1 (stereo not drawn)	/	/	-2	/	-7	/	/	/
O=C(OCC#CCSc1nnc(-c2ccc([N+](=O)[O-])cc2)o1)c1cccs1	87*	-1	7	-7	29	-10	51	30*
O=C(N[C@H](Cc1ccccc1)C(=O)N1CCN(c2ccc(Cl)cn2)CC1)[C@H]1O[C@@H](n2ccc(=O)[nH]c2=O)[C@H](O)[C@@H]1O	/	/	2	/	-11	/	/	/
O=C(N/N=C/c1cccnc1)c1ccc([N+](=O)[O-])cc1	107*	3	4	-2	-2	-14	37	82*
COc1ccc(-c2cc(C(F)(F)F)n3ncc(C(=O)O)c3n2)cc1OC	82*	0	11	-3	-3	14	32	55*
COc1cc(OC)c(NC(=O)NNC(=O)C(=O)NC2CC2)cc1Cl	/	/	-1	/	-5	/	/	/
O=C1NC(CCc2ccccc2)C(=O)N1Cc1cccc2ccccc12 (stereo not drawn)	23	1	1	-15	-6	-15	/	/
CC(C)CN(C(=O)CN1CCN(c2ccc([N+](=O)[O-])cc2)CC1)c1c(N)n(CC(C)C)c(=O)[nH]c1=O	26	0	8	-15	-14	-13	/	/
O=[N+]([O-])c1cccc(OCc2cn3cccnc3n2)c1	130*	-1	1	-7	-19	-13	30	27*
COc1ccc(/C=N/NC(=O)Nc2cccc3nsnc23)cc1OC	82*	10	7	-13	10	19	67*	-5
CN(C)C=Nc1nonc1-c1ccccc1	3	0	9	-2	-24	4	/	/
O=C1C(Cl)=C(NCCCO)C(=O)c2ccccc21	+	-1	3	-1	-12	2	67*	104*
Cn1c(C(=O)Nc2ccc3c(c2)OCO3)cc2c(=O)n(C)c3ccccc3c21	12	6	1	-7	-1	-11	/	/
O=C(COc1ccc2ccccc2c1)Nc1cccc2cccnc12	81*	-1	13	-23	25	27	45	-1
CCC(=O)Nc1ccc(C(=O)NNC(=O)c2ccc([N+](=O)[O-])cc2)cc1	158*	2	0	1	3	-9	39	34*
Oc1ccc(C[C@H]2CNCCN2CCc2cc(C(F)(F)F)cc(C(F)(F)F)c2)cc1	16	18	28	-6	8	-18	/	/
COc1ccc(CC(=O)NCc2nnc(SCC(=O)Nc3cccc(F)c3)n2C)cc1	92*	3	-1	-8	-2	-8	17	-12
O=C(NCCN1C(=O)S/C(=C\c2ccc(Cl)c([N+](=O)[O-])c2)C1=O)C1=COCCO1	83*	13	11	-3	27	-2	48	57*
COc1ccc(C2CC(=O)C(c3ccc(Br)cc3)=CN2Cc2ccccc2)cc1 (stereo not drawn)	/	/	0	/	-28	/	/	/
COc1cc2c(cc1NC(=O)CCCCCN1C(=O)CCC1=O)oc1ccccc12	80*	0	0	-27	4	26	84*	14
NS(=O)(=O)c1ccc(NC(=O)c2cc(-c3cc(Cl)ccc3O)n[nH]2)cc1	/	6	4	/	5	/	/	/
SMILES	OX1R antag-1	NTR1 ag	TAAR1 agonist	CHO parental Ca	TAAR1 antag	OX1R antag-2	OX1R HTRF confirm	CHO-K1 HTRF
COc1cc2nc(/C=C/c3cc(OC)c(OC)c(OC)c3)sc2cc1SC	79*	5	0	-39	-11	24	84*	10
Cc1cc(C)c(C#N)c(SCc2nnc(-c3ccccc3)o2)n1	81*	2	2	-11	4	23	43	2
CC1CC(C)CN(S(=O)(=O)c2cccc3nsnc23)C1 (stereo not drawn)	27	1	-1	-13	-6	-7	/	/
CSC1=NSC2=NC(=O)/C(=C\c3ccc(OC(=O)c4ccco4)cc3)C(=N)N12	21	2	2	-12	-22	-4	/	/
CCN1CCN(C2=C(NS(=O)(=O)c3ccc(Br)cc3)C(=O)c3ccccc3C2=O)CC1	95*	0	3	-8	-11	-25	70*	88*
O=C(CSc1nc2ccccc2c2nc3ccccc3n12)NCc1ccco1	81*	0	10	-17	-3	-4	62*	5
COc1ccc(N2CCN(C(=O)CSc3ccc(C)cc3)CC2)cc1	14	0	4	-2	5	-11	/	/
Cc1n[nH]c(=O)nc1NCc1ccccc1	6	0	5	5	8	4	/	/
Cc1c(C(=O)Nc2cccc([N+](=O)[O-])c2)sc2ncn(CC(=O)N3CCOCC3)c(=O)c12	15	-1	4	-7	-11	3	/	/
CN1CCN(C2=C(NS(=O)(=O)c3ccccc3)C(=O)c3ccccc3C2=O)CC1	96*	-1	/	-16	/	-23	74*	90*
CCOc1ncccc1C(=O)OCC(=O)NC1CCCCC1	3	1	19	-8	-17	-10	/	/
O=C1c2cccc3cc([N+](=O)[O-])cc(c23)C(=O)N1c1nncs1	78*	0	12	-8	-7	-18	61*	86*
CCOC(=O)c1c(NC(=O)COc2ccc3ccc(=O)oc3c2)sc(C(=O)N(C)C)c1C	8	2	0	-9	-4	2	/	/
CCCCNc1ccc2nsnc2c1[N+](=O)[O-]	120*	3	3	1	-14	-10	59*	90*
CCOc1ccc(/C=C2\SC(=S)NC2=O)cc1OC	46	0	0	2	3	-21	/	/
CCN1C(=O)N(C(C)=O)[C@@H]2C[C@H](C(=O)N3CCCC3)[C@H](C)[C@H](c3ccccc3)C[C@@H]21	/	/	1	/	-2	/	/	/
COCCn1c(=O)sc2ccccc2c1=O	29	0	2	0	8	-10	/	/

Bioassay records from PubChem.
